# Assays:
# Cannabinoid receptor 2 [1] = molecular target: T1, Cannabinoid receptor 2 (Homo sapiens, UniProt P34972); assay: Binding affinity to human CB2 receptor
# Summary of the method: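 Competition binding with [³H]CP-55,940 on membranes from CHO cells expressing human CB2. Buffer: 50 mM Tris, 5 mM MgCl₂, 2.5 mM EGTA, 0.1% fatty-acid-free BSA, pH 7.4. Incubated 1 h at 30 °C with shaking, then rapid filtration through 0.5% polyethylenimine-coated filters. Ki from nonlinear regression, using Kd from saturation experiments. Single experiment, triplicates, 10 concentrations.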
# [2] = Ratio of drug level in brain to plasma in ip dosed rat; format: ADME, organism-based; conditions: read-out: BPR
# [3] = Drug level in brain of ip dosed rat after 1 hr; format: ADME, organism-based; conditions: read-out: Drug uptake
# [4] = Lipophilicity, log D of the compound in n-octanol/phosphate buffer pH 7.4 by shake flask method; format: physicochemical
# Cannabinoid receptor 2 [5] = molecular target: T1, Cannabinoid receptor 2; assay: Activity at human CB2 receptor expressed in CHO cells assessed as cAMP accumulation incubated for 30 mins by time-resolved FRET assay; format: functional, cell-based
# Summary of the method: (§1)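 CHO cells expressing human CB1 or CB2 were seeded 1 day before in DMEM/HT supplement/10% FCS. Medium was replaced with Krebs Ringer bicarbonate buffer containing 1 mM IBMX, 30 min at 30 °C, then compound added for 30 min at 30 °C. cAMP was read by time-resolved FRET (cAMP-Nano-TRF kit) against a standard curve from 10 μM to 0.13 nM. Ten concentrations in triplicate, single experiment.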
# Cannabinoid receptor 1 = Cannabinoid receptor 1 (Homo sapiens, UniProt P21554); assay: Activity at human CB1 receptor expressed in CHO cells assessed as cAMP accumulation incubated for 30 mins by time-resolved FRET assay; format: functional, cell-based; summary of the method: as §1
# Cannabinoid receptor 2 [6] = molecular target: T1, Cannabinoid receptor 2; assay: Displacement of [3H]CP-55,940 from human CB2 receptor expressed in CHO cell membranes
# Summary of the method: (§2)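 Membranes from CHO cells expressing human or murine CB2 were incubated with [3H]CP-55,940 in 50 mM Tris, 5 mM MgCl2, 2.5 mM EGTA, 0.1% fatty-acid-free BSA, pH 7.4, 1 h at 30 °C with shaking. Reaction stopped by filtration through PEI-coated GF/B. Ki from nonlinear regression using saturation-derived Kd. Ten concentrations in triplicate.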
# Cannabinoid receptor 2 [7] = molecular target: Cannabinoid receptor 2 (Mus musculus, UniProt P47936); assay: Displacement of [3H]CP-55,940 from mouse CB2 receptor expressed in CHO cell membranes; summary of the method: as §2
# CHO = assay: Selectivity index, ratio of EC50 for human CB1 receptor expressed in CHO cells to EC50 for human CB2 receptor expressed in CHO cells; format: cell-based
# [8] = Substrate activity at P-gp (unknown origin); format: ADME; conditions: human
# [9] = Lipophilicity, log D of the radio-labeled compound in n-octanol/phosphate buffer pH 7.4 by shake flask method; format: physicochemical
# Summary of the method: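 Formulated radiotracer (8 MBq) was added to n-octanol and phosphate buffer pH 7.4, each presaturated with the other, shaken 15 min and centrifuged 5000g 5 min. Radioactivity in both phases was gamma-counted and D taken as their ratio; n = 5.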
# [10] = Stability in rat plasma assessed as intact compound remaining at 4 MBq at 37 degC incubated for 5 to 20 mins by radio-TLC method; format: ADME, cell-free; conditions: read-out: Stability
# Summary of the method: (§3)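 Mouse, rat or human plasma was incubated with formulated radiotracer (4 MBq) at 37 °C with shaking. Aliquots taken at 5, 10, 15 and 20 min were quenched with ice-cold acetonitrile and centrifuged. Supernatant was analysed by radio-TLC in hexane/EtOAc (1:1).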
# [11] = Stability in mouse plasma assessed as intact compound remaining at 4 MBq at 37 degC incubated for 5 to 20 mins by radio-TLC method; format: ADME, cell-free; conditions: read-out: Stability; summary of the method: as §3
# Plasma = assay: Stability in human plasma assessed as compound degradation at 4 MBq at 37 degC […] by radio-TLC method; format: ADME, cell-free; conditions: 40 min
# Spleen [12] = assay: Biodistribution in rat spleen at 0.2 nM incubated for 15 mins by autoradiography; format: ADME; conditions: 0.25 h, 0.0002 µM
# Summary of the method: (§4)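 Mouse or rat spleen cryosections (20 μm) were thawed on ice and preconditioned in 50 mM Tris/HCl, 5% BSA, pH 7.4, then incubated 15 min at rt with 0.2 nM radioligand, alone or with 5 μM blocker. Washed in Tris/HCl with 1% BSA and 5% EtOH (2 × 2 min) and water on ice, then exposed 30 min to phosphor imager plates.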
# Spleen [13] = assay: Biodistribution in mouse spleen at 0.2 nM incubated for 15 mins by autoradiography; format: ADME; conditions: 0.25 h, 0.0002 µM; summary of the method: as §4
# Spleen [14] = assay: Biodistribution in rat spleen at 0.2 nM incubated for 15 mins in presence of 5 uM CB2 ligand GW405833 by autoradiography; format: ADME; conditions: 0.25 h, 0.0002 µM; summary of the method: as §4
# Spleen [15] = assay: Biodistribution in mouse spleen at 0.2 nM incubated for 15 mins in presence of 5 uM CB2 ligand GW405833 by autoradiography; format: ADME; conditions: 0.25 h, 0.0002 µM; summary of the method: as §4
# Spleen [16] = assay: Biodistribution in Wistar rat spleen at 11 to 18 MBq, iv measured during first 10 mins by PET/CT imaging method; format: ADME, organism-based; conditions: in vivo
# Summary of the method: (§5)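 Isoflurane-anaesthetized male Wistar rats received 11–18 MBq (0.06–0.09 nmol) tracer via tail vein. Dynamic PET ran 60 min from injection, then CT. For displacement, 1.5 mg/kg blocker was given iv 10 min after tracer; 2 rats per condition. Temperature held at 37 °C. Reconstruction by 2D-OSEM without attenuation correction. Uptake given as SUV.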
# Spleen [17] = assay: Biodistribution in Wistar rat spleen at 11 to 18 MBq, iv treated with 1.5 mg/kg CB2 ligand GW405833 injected 10 mins after compound dosing by PET/CT imaging method; format: ADME, organism-based; conditions: in vivo; summary of the method: as §5
# Spleen [18] = assay: Biodistribution in Wistar rat spleen at 11 to 18 MBq, iv measured after 10 mins by PET/CT imaging method; format: ADME, organism-based; conditions: in vivo; summary of the method: as §5
# Spleen [19] = assay: Biodistribution in Wistar rat spleen at 11 to 18 MBq, iv treated with 1.5 mg/kg CB2 ligand GW405833 injected 10 mins after compound dosing and measured 15 mins after GW405833 dosing by PET/CT imaging method; format: ADME, organism-based; conditions: in vivo, 0.25 h; summary of the method: as §5
# Spleen [20] = assay: Biodistribution in Wistar rat spleen at 6 to 10 MBq, iv treated with 1.5 mg/kg CB2 ligand GW405833 injected 1 mins after compound dosing by gamma counting method; format: ADME, organism-based; conditions: in vivo
# Brain [21] = assay: Biodistribution in Wistar rat brain at 6 to 10 MBq, iv measured after 15 mins by gamma counting method; format: ADME, organism-based; conditions: in vivo, 0.25 h
# Summary of the method: (§6)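 Male Wistar rats (5 weeks old) received 6–10 MBq (0.03–0.05 nmol) tracer via tail vein. For blocking, 1.5 mg/kg blocker was given iv shortly before the tracer (n = 3). Rats were decapitated under isoflurane at 15 min pi. Organs were weighed and gamma-counted, expressed as normalized %ID/g tissue (per 1 kg body weight). One baseline animal was excluded for paravenous injection.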
# Small intestine = assay: Biodistribution in Wistar rat small intestine at 6 to 10 MBq, iv measured after 15 mins by gamma counting method; format: ADME, organism-based; conditions: in vivo, 0.25 h; summary of the method: as §6
# Liver = assay: Biodistribution in Wistar rat liver at 6 to 10 MBq, iv measured after 15 mins by gamma counting method; format: ADME, organism-based; conditions: in vivo, 0.25 h; summary of the method: as §6
# Brain [22] = assay: Biodistribution in Wistar rat brain at 48 MBq, iv measured after 20 mins by radio-TLC method; format: ADME, organism-based; conditions: in vivo
# [23] = Biodistribution in Wistar rat plasma assessed as intact parent tracer level at 48 MBq, iv measured after 5 mins by radio-TLC method; format: ADME, organism-based; conditions: read-out: Drug uptake
# Summary of the method: (§7)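 After iv tracer, rat plasma was taken at 5, 10 and 20 min. Urine and brain were collected at 20 min sacrifice. Plasma was separated at 5000g, 5 min, 4 °C. Proteins in plasma, urine and PBS brain homogenate were precipitated with cold acetonitrile and centrifuged. Supernatants were run by radio-TLC in hexane/EtOAc (1:1), reported as % of total activity.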
# [24] = Biodistribution in Wistar rat plasma assessed as intact parent tracer level at 48 MBq, iv measured after 10 mins by radio-TLC method; format: ADME, organism-based; conditions: read-out: Drug uptake; summary of the method: as §7
# [25] = Biodistribution in Wistar rat plasma assessed as intact parent tracer level at 48 MBq, iv measured after 20 mins by radio-TLC method; format: ADME, organism-based; conditions: read-out: Drug uptake; summary of the method: as §7
# [26] = Drug metabolism in Wistar rat urine assessed as hydrophilic radio-metabolites level at 48 MBq, iv measured after 5 to 20 mins by radio-TLC method; format: ADME, organism-based; conditions: in vivo; summary of the method: as §7
# Brain [27] = assay: Biodistribution in brain of mouse model of LPS-induced neuroinflammation at 10 to 27 MBq, iv treated with 10 mg/kg LPS 5 days before PET scan by PET imaging method; format: ADME, organism-based; conditions: in vivo, 120 h
# Summary of the method: (§8)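 Male CD-1 mice got 10 mg/kg LPS (E. coli O111:B4) or saline ip 5 days before PET. Under isoflurane, 10–27 MBq tracer was injected via tail vein, with 60 min PET then CT. For blocking, 2.0 mg/kg blocker or vehicle was given sc 30 min before tracer. Whole-brain ROI was taken on an MRI T2 template, expressed as SUV; n = 2 per condition.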
# Brain [28] = assay: Biodistribution in brain of mouse model of LPS-induced neuroinflammation at 10 to 27 MBq, iv treated with 2 mg/kg CB2 ligand GW405833 injected 30 mins before PECT acquisition by PET imaging method; format: ADME, organism-based; conditions: in vivo, 0.5 h; summary of the method: as §8
# Cannabinoid receptor 1, sequence (P21554 whole entry, looked up): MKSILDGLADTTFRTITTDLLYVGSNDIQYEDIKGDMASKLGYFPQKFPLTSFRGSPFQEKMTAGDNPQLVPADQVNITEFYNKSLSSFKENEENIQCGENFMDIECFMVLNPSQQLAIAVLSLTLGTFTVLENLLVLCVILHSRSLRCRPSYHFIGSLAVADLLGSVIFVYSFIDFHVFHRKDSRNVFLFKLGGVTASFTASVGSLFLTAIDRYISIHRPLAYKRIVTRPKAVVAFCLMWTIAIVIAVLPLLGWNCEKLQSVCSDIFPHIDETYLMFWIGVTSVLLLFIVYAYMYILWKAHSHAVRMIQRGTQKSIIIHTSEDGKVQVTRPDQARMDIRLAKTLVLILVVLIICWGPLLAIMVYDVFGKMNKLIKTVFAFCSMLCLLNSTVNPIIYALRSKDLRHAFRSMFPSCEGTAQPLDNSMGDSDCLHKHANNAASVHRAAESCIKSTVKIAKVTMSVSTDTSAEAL
# T1 sequence (P34972 whole entry): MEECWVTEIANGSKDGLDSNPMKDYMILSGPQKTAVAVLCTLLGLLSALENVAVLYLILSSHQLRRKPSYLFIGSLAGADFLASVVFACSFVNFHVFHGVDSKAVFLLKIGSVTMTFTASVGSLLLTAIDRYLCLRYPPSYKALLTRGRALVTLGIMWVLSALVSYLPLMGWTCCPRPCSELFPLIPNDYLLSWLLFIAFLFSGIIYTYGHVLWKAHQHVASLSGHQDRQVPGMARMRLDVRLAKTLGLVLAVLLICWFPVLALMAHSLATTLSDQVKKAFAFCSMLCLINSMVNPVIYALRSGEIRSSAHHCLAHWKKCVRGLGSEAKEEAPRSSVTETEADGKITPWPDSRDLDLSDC
# Cannabinoid receptor 2 (Mus musculus, UniProt P47936), sequence (P47936 whole entry): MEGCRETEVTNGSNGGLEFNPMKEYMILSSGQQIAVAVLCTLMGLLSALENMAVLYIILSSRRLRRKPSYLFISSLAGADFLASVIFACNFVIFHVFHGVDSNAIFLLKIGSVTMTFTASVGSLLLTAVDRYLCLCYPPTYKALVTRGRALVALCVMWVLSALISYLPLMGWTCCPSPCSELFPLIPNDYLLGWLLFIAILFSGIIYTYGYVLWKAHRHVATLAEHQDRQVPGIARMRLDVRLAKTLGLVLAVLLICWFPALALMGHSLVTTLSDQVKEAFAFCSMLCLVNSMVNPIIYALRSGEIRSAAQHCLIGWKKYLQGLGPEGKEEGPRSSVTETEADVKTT
smiles,measurement,setting,value
COc1ccc2c(c1)c(CCN1CCOCC1)c(C)n2C(=O)c1cccc(Cl)c1Cl,Ki,Cannabinoid receptor 2 [1],3.9 nM
same,Kp,[2],5
same,concentration at 1 h,[3],> 100 nM
COC1CN(c2ccc(C(=O)NC(C)(C)Cc3nnc(C4CCC4)o3)nc2OCC2CC2)C1,logD,[4],3.37
same,EC50,Cannabinoid receptor 2 [5],4010 nM
same,EC50,Cannabinoid receptor 1,> 10 µM
COC1CN(c2ccc(C(=O)NC3(CC(N)=O)COC3)nc2OCC2CC2)C1,logD,[4],1.7
same,Ki,Cannabinoid receptor 2 [6],1020 nM
same,Ki,Cannabinoid receptor 2 [7],3110 nM
same,EC50,Cannabinoid receptor 1,> 10 µM
CCOCCOCC(C)(C)c1cc(NC(=O)c2ccc(C3CCCC3)c(OCC3CC3)n2)on1,Ki,Cannabinoid receptor 2 [6],264 nM
same,Ki,Cannabinoid receptor 2 [7],11.7 nM
same,EC50,Cannabinoid receptor 1,> 10 µM
CC(C)(Cc1nnc(-c2ccc(F)cc2)o1)NC(=O)c1ccc(N2CC(F)(F)C2)c(OCC2CC2)n1,Ki,Cannabinoid receptor 2 [6],3030 nM
same,Ki,Cannabinoid receptor 2 [7],1050 nM
same,EC50,Cannabinoid receptor 1,> 10 µM
COC1CN(c2ccc(C(=O)NC(C)(C)Cc3nnc(-c4ccc(F)cc4)o3)nc2OCC2CC2)C1,Ki,Cannabinoid receptor 2 [6],466 nM
same,Ki,Cannabinoid receptor 2 [7],504 nM
same,EC50,Cannabinoid receptor 2 [5],1810 nM
same,EC50,Cannabinoid receptor 1,> 10 µM
CCOC(=O)C(CC)(CC)NC(=O)c1ccc(C2CCCC2)c(OCC2CC2)n1,Ki,Cannabinoid receptor 2 [6],16.2 nM
same,Ki,Cannabinoid receptor 2 [7],38.5 nM
same,EC50,Cannabinoid receptor 2 [5],2.9 nM
same,EC50,Cannabinoid receptor 1,> 10 µM
CCC(CC)(NC(=O)c1ccc(N2CC(OC)C2)c(OCC2CC2)n1)C(=O)NC,logD,[4],3.18
same,Ki,Cannabinoid receptor 2 [6],170 nM
same,Ki,Cannabinoid receptor 2 [7],60.4 nM
same,EC50,Cannabinoid receptor 1,> 10 µM
CCC(CC)(NC(=O)c1ccc(N2CC(OC)C2)c(OCC2CC2)n1)C(=O)N1CC(F)C1,logD,[4],3.25
same,Ki,Cannabinoid receptor 2 [6],18.3 nM
same,Ki,Cannabinoid receptor 2 [7],6.9 nM
same,EC50,Cannabinoid receptor 2 [5],4.4 nM
same,EC50,Cannabinoid receptor 1,> 10 µM
same,Ratio EC50,CHO,> 1000
same,Activity,[8],Active
CCC(CC)(NC(=O)c1ccc(N2CC(OC)C2)c(OCC2CC2)n1)C(=O)NCCF,logD,[4],3.43
same,Ki,Cannabinoid receptor 2 [6],902 nM
same,Ki,Cannabinoid receptor 2 [7],421 nM
same,EC50,Cannabinoid receptor 2 [5],281 nM
same,EC50,Cannabinoid receptor 1,> 10 µM
CCOC(=O)C(CC)(CC)NC(=O)c1ccc(N2CC(O[11CH3])C2)c(OCC2CC2)n1,logD,[4],1.94
same,Ki,Cannabinoid receptor 2 [6],2.5 nM
same,logD,[9],1.94
same,remaining at 4 MBq,[10],86%
same,remaining at 4 MBq,[11],84%
same,Stability,Plasma,Stable
same,Drug uptake,Spleen [12],Active
same,Drug uptake,Spleen [13],Active
same,Drug uptake,Spleen [14],Not Active
same,Drug uptake,Spleen [15],Not Active
same,Drug uptake,Spleen [16],Active
same,Drug uptake,Spleen [17],Not Active
same,Drug uptake,Spleen [18],Not Active
same,Drug uptake,Spleen [19],Not Active
same,Drug uptake,Spleen [20],Not Active
same,Drug uptake,Brain [21],Not Active
same,Drug uptake,Small intestine,Active
same,Drug uptake,Liver,Active
same,Drug uptake,Brain [22],Not Active
same,remaining at 5 min,[23],51%
same,remaining at 10 min,[24],37%
same,remaining at 20 min,[25],21%
same,Drug metabolism,[26],metabolite_detected
same,Drug uptake,Brain [27],Active
same,Drug uptake,Brain [28],Not Active
